Screening data deposited in PubChem by several laboratories.
Shown are actives, neighbours in structure and some others; about 1.8% of the full set was active somewhere.
TPT1 inh: blocks Candida albicans tRNA 2'-phosphotransferase | recombinant caTPT1, FP RNA substrate dephosphorylation | inhibition, % at 5 µM | hit rate 0.81% among 300,000 | AID 1962;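 active = inhibition above the mean of all tested compounds plus 3 SD, set per screening campaign, cut at about 24% in these data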
SUMO HTRF inh: inhibitors of human SUMOylation (UBC9) | AID 2006 | P63279 | hit rate 0.36% among 290,000 | HTRF SUMOylation assay, SAE1/SAE2 + UBC9, in vitro | inhibition, % at 35 µM; in the data active = inhibition above about 50%, passing the limit was not always enough
Rpn11 inh: Rpn11 (human) deubiquitinase inhibition | hit rate 0.59% among 360,000 | O00487 | human 26S proteasome, Ub4-pepOG fluorescence polarization; 20S core pre-blocked with epoxomicin | calls only at 20 µM | AID 588493;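 active = inhibition at 20 µM, scaled to each plate's controls, above about 33%, limit read from the data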
CSN inh: inhibitors of human CSN-mediated cullin deneddylation; AID 651999; hit rate 0.38% among 360,000; Purified CSN, SCF-Nedd8-OG deneddylation, fluorescence polarization; Q92905; inhibition, % at 12.5 µM;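 active = pattern-corrected inhibition above about 35%, with an unprinted fluorescence ratio check between 0.5 and 1.5, limit read from the data, passing the limit was not always enough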
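assay system = purified human Csn5 enzyme expressed in HEK293T cells | amount = 0.24 nM enzyme | buffer or medium = Tris/NaCl/DTT buffer, pH 7.5 | reagent = 10 nM SCFSkp2-Nedd8OG | compound = one concentration, 12.5 µM, 0.25% DMSO | times = 90 min reaction at room temperature | signal = FP | read-out basis = % inhibition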
SENP1 FRET inh: blocks the human SENP1 SUMO protease catalytic domain | Q9P0U3 | inhibition, % at 10 µM | hit rate 0.21% among 360,000 | recombinant SENP1 catalytic domain, CyPet-SUMO1-YPet FRET cleavage;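 active = inhibition at least 30% at 10 µM, raw YFP signal under a set limit, fluorescence ratio 0.5 to 1.5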
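Test system: recombinant human SENP1 catalytic domain, His6-tagged / Medium: pH 8 Tris buffer with EDTA, NaCl, BME, BSA, NP40, catalase / Also added: SUMO1 FRET substrate flanked by Cypet and Ypet, 25 nM / Times: 50 min reaction at room temperature / Signal: FRET, CFP and YFP emission / Control set: no-enzyme low control and enzyme-plus-DMSO high control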
HNF4A DNA FP: change in binding of human HNF4 alpha to DNA; HNF4a-FITC DNA binding, fluorescence polarization, 1 h; activity change, % at 10 µM; hit rate 0.3% among 360,000; AID 1224865; in the data active = activity change above about 30%, passing the limit was not always enough
Rpn11 confirm: confirmation of human proteasome Rpn11 inhibitors | hit rate 29% among 1,900 | shares compounds with Rpn11 inh | inhibition, % at 20 µM | purified human 26S proteasome, Ub4-pepOG fluorescence polarization; proteasome pretreated with epoxomicin
MMP-2 counter: counter-screen for RPN11 inhibitors: inhibition of human MMP-2; shares compounds with Rpn11 inh; recombinant MMP-2, FRET peptide cleavage fluorescence; inhibition, % at 20 µM; hit rate 4% among 1,900; AID 602330;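 also: human MMP-2 activated beforehand with APMA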
Thrombin inh: blocks bovine thrombin, flagging nonselective RPN11 hits; hit rate 13% among 1,900; inhibition, % at 20 µM; bovine thrombin cleavage of Ub4-pepOG, fluorescence polarization; shares compounds with Rpn11 inh;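 active = mean inhibition at least 40% at 20 µM, or signal 3 deviations below plate average, so some actives read negative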
Target sequence (P00735 whole entry, looked up): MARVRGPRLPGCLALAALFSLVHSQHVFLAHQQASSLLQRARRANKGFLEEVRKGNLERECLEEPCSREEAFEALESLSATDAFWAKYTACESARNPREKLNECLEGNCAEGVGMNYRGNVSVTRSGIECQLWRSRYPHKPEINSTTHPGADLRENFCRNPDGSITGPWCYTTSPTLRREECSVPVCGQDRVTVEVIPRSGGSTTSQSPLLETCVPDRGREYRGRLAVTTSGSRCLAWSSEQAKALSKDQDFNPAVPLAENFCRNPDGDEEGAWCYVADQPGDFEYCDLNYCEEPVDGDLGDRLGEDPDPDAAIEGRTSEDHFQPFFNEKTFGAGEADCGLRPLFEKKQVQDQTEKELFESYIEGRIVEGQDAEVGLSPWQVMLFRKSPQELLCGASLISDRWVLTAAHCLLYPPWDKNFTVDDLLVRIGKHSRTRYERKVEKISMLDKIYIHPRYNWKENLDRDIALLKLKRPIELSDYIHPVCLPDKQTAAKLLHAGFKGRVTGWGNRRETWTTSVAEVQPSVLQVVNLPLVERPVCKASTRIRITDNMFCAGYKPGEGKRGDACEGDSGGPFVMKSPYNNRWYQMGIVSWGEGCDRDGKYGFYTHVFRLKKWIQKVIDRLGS
Of the large screens only hits and unclear results are named; the others gave an inactive call (follow-up assays come after a bar, where shown). Rule as the data show it, unless noted: active = inhibition above about 40%; inactive = the rest.

CCCCNC(=O)C1c2ccccc2OCC(=O)N1CCc1c[nH]c2ccccc12 (stereo not given)	none (no result: TPT1 inh, SUMO HTRF inh, Rpn11 inh)
Cc1ccc2nc(/N=C(\N)NC(=O)N3c4ccccc4Sc4ccccc43)nc(C)c2c1	Rpn11 inh active | Rpn11 confirm inactive | MMP-2 counter inactive | Thrombin inh inactive
COc1ccc(Cn2c(-c3ccco3)nc3c(c(=O)c4ccccc4n3C)c2=O)cc1	Rpn11 inh active | Rpn11 confirm inactive | MMP-2 counter inactive | Thrombin inh 42
Cn1c(-c2ccc(C#N)cc2)c(C#Cc2ccccc2)c2ccccc21	none (no result: TPT1 inh, SUMO HTRF inh)
CN1C(=O)/C(=C/c2ccc(OCc3cccc(F)c3)cc2)NC1=S	none
Cn1ccc2cc(NC(=O)Nc3cccnc3)ccc21	Rpn11 inh active (no result: SUMO HTRF inh) | Rpn11 confirm inactive | MMP-2 counter inactive | Thrombin inh inactive
S=c1[nH]nc(-c2cc(-c3ccccc3)n[nH]2)n1/N=C/c1c(Cl)cccc1Cl	Rpn11 inh active, CSN inh 46 (no result: SUMO HTRF inh) | Rpn11 confirm 87 | MMP-2 counter 45 | Thrombin inh 52
COc1ccc(CCNC(=O)CN(C2CCCCC2)S(C)(=O)=O)cc1	Rpn11 inh active | Rpn11 confirm inactive | MMP-2 counter inactive | Thrombin inh inactive
Cc1ccccc1Cn1cc(NS(=O)(=O)c2cn(C)nc2C)cn1	none
Cc1cc2c(=O)n(Cc3ccco3)c(SCC(=O)c3ccc(Cl)s3)nc2s1	Rpn11 inh active | Rpn11 confirm inactive | MMP-2 counter inactive | Thrombin inh inactive
O=C(Nc1ccc(-c2nnc(-c3ccccc3)o2)cc1)C(F)(F)F	Rpn11 inh active | Rpn11 confirm inactive | MMP-2 counter inactive | Thrombin inh inactive
COC(=O)c1ccc(NC(=O)c2cn(-c3ccccc3)nc2-c2ccncc2)cc1	Rpn11 inh active | Rpn11 confirm inactive | MMP-2 counter inactive | Thrombin inh inactive
O=C(NC(=S)Nc1ccc2[nH]c(=O)[nH]c2c1)c1ccccc1Cl	none
C#CCOCCOCCOCCNc1nc(N2CCN(C(=O)CCCCCCCCCCNC(=O)Cn3cc(CCCCCN)nn3)CC2)nc(N2CCN(C(=O)CCCCCCCCCCNC(=O)[C@@H](CCSC)n3cc(CCO)nn3)CC2)n1	Rpn11 inh active (no result: SUMO HTRF inh) | Rpn11 confirm inactive | MMP-2 counter inactive | Thrombin inh inactive
Cn1cnnc1SCC(=O)NN1C(=O)NC(C)(c2ccccc2)C1=O (stereo not given)	none
Cc1nnc(SCC(=O)N2CC(=O)Nc3ccccc32)n1C	none
CCCCOc1ccc(-c2nc(/C=N/c3nccs3)c(O)o2)cc1	none
Cc1ccsc1/C=N/n1c(-c2cc(-c3ccccc3)n[nH]2)n[nH]c1=S	Rpn11 inh active | Rpn11 confirm 100 | MMP-2 counter inactive | Thrombin inh inactive
CCN(CC)CCCC(C)NC1=NCCCCC1 (stereo not given)	none
CCN1CCc2c(sc(N)c2C#N)C1	none
Nc1cccn2c(-c3ccc(Cl)cc3)cnc12	none
Cc1ccc2nc3sc(C(=O)Nc4ccc(N5CCOCC5)cc4)c(N)c3cc2c1	none (no result: TPT1 inh, Rpn11 inh, CSN inh, SENP1 FRET inh, HNF4A DNA FP)
Cc1snc(SCc2ccc(F)cc2)c1C#N	none
Cc1nnc(SCC(=O)N2N=C(c3ccc(Cl)cc3)CC2c2ccco2)[nH]c1=O (stereo not given)	Rpn11 inh active | Rpn11 confirm inactive | MMP-2 counter inactive | Thrombin inh inactive
N#C/C(=C/c1ccc(Sc2nc3ccccc3[nH]2)o1)c1cccc(Br)c1	none
CCC(Oc1ccccc1)C(=O)Nc1nnc(S(=O)(=O)Nc2ccccc2)s1 (stereo not given)	none
CCOc1ccc(/C=C2\CCC(C3CCCC3)C2=O)cc1OC (stereo not given)	none
C/C(=N\NC(N)=S)c1ccc(Cl)s1	none
CCOc1ccccc1NS(=O)(=O)c1cn(C)nc1C	Rpn11 inh active | Rpn11 confirm inactive | MMP-2 counter inactive | Thrombin inh inactive
Brc1ccccc1C1CC(c2ccccc2)=Nc2ccccc2N1 (stereo not given)	Rpn11 inh active | Rpn11 confirm inactive | MMP-2 counter inactive | Thrombin inh inactive
O=C(c1cccn(Cc2ccc(Cl)c(Cl)c2)c1=O)N1CCOCC1	Rpn11 inh active, HNF4A DNA FP 70.2 | Rpn11 confirm inactive | MMP-2 counter inactive | Thrombin inh inactive
COc1cc(/C=C2\SC(=O)N(CCNC(=O)c3sc4cc(F)ccc4c3Cl)C2=O)cc(OC)c1OC	Rpn11 inh active | Rpn11 confirm inactive | MMP-2 counter inactive | Thrombin inh inactive
Cc1c(NC(=O)/C(C#N)=C/c2ccc(-c3ccc(Cl)c(Cl)c3)o2)c(=O)n(-c2ccccc2)n1C	none
CCOC(=O)c1c(N)sc(C(=O)OC)c1C	none
Cc1cn(CCC(=O)Nc2ccc(N3CCOCC3)cc2)c2ccccc12	none
COc1ccc(-c2nnc(SC)nc2-c2ccc(OC)c([N+](=O)[O-])c2)cc1[N+](=O)[O-]	Rpn11 inh active (no result: SUMO HTRF inh) | Rpn11 confirm inactive | MMP-2 counter 70.0 | Thrombin inh inactive
CC1CCN(S(=O)(=O)c2ccc(C(=O)NC3CCS(=O)(=O)C3)cc2)CC1 (stereo not given)	none (no result: SUMO HTRF inh)
CSCCC(NC(=O)c1ccc(Cl)cc1)C(=O)O (stereo not given)	none
O=c1cc(-c2ccc(Cl)cc2)[nH][nH]1	Rpn11 inh active | Rpn11 confirm inactive | MMP-2 counter inactive | Thrombin inh inactive
O=C1CCN(Cc2ccccc2)S(=O)(=O)c2ccc(F)cc21	none (no result: TPT1 inh, SUMO HTRF inh)
CCN(CC)c1ccc(/C=N/NC(=O)c2cccc(S(=O)(=O)Nc3ccccc3OC)c2)cc1	Rpn11 inh active | Rpn11 confirm 57 | MMP-2 counter inactive | Thrombin inh inactive
C[C@]12c3[nH]c4cc(-c5ccco5)ccc4c3CCN1C(=O)[C@@H](CC(=O)NCC13CC4CC(CC(C4)C1)C3)C[C@@H]2C(=O)N1CCCCC1	Rpn11 inh active (no result: TPT1 inh, SUMO HTRF inh) | Rpn11 confirm inactive | MMP-2 counter inactive | Thrombin inh inactive
Cc1ccc(-c2nnn3c2nc(NCCc2ccc(S(N)(=O)=O)cc2)c2ccccc23)cc1	Rpn11 inh active, CSN inh 36 | Rpn11 confirm 46 | MMP-2 counter inactive | Thrombin inh inactive
COc1cc(OC)c(OC)cc1/C=N/NC(=O)CC1C(=O)NN=C1C (stereo not given)	none
